One assay has as its target Neuromedin-U receptor 2 (Homo sapiens, UniProt Q9GZQ4). Briefly: Agonist activity at human NMU2R transfected in HEK293 cells after 7 hrs by luciferase reporter gene assay. The class given is cell-based. The procedure, abridged: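 HEK-293 cells were stably co-transfected with a reporter gene construct and human NMU2R cDNA in pcDNA3.1(+), maintained under G418 selection at 37 °C in 5% CO2, then seeded and incubated overnight. Compounds were added at various concentrations for 7 h at 37 °C, followed by Bright-Glo luciferase read-out. Forskolin and NMU served as positive controls. EC50 was fitted by four-parameter logistic regression; means ± SEM of three independent experiments.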

Assay [1] concerns the target Glucagon receptor (Homo sapiens) (UniProt P47871). As to the kind of experiment: Agonist activity at human Glu receptor at 100 uM to 5 mM.
Assay [2] addresses Melanin-concentrating hormone receptor 1 (Homo sapiens) (UniProt Q99705). As to the kind of experiment: Agonist activity at human MCH1 receptor at 100 uM to 5 mM.
Assay [3] has as its target Melanocortin receptor 3 (Homo sapiens) (UniProt P41968). Briefly: Agonist activity at human MC3 receptor at 100 uM to 5 mM.
Assay [4] deals with T1, 5-hydroxytryptamine receptor 2C (Homo sapiens) (UniProt P28335).
T1 sequence (whole entry): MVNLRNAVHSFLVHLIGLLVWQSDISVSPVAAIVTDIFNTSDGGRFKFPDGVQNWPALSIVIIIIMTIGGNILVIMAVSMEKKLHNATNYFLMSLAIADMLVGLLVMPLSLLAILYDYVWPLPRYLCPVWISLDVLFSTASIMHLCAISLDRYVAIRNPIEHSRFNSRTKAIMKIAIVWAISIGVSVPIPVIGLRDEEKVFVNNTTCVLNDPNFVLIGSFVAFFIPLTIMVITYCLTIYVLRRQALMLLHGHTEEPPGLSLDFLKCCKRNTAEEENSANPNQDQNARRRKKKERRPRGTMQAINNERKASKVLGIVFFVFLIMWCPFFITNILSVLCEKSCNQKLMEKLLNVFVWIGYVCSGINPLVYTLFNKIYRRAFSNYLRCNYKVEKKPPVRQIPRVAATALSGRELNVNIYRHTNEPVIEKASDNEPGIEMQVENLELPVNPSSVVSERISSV
As to the kind of experiment: Agonist activity at human 5HT2C receptor at 100 uM to 5 mM.

In assay [5] the target is T2, Adenosine receptor A1 (Homo sapiens) (UniProt P30542).
T2 sequence (whole entry): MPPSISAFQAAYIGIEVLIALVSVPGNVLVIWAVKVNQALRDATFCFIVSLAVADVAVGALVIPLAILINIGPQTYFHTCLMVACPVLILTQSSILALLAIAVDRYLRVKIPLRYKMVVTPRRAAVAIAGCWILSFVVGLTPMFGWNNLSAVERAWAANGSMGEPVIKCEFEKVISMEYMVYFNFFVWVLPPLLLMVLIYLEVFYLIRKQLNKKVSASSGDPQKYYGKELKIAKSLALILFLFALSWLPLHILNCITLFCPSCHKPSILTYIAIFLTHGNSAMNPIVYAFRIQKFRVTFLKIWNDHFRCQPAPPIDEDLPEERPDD
As to the kind of experiment: Agonist activity at human A1 receptor at 100 uM to 5 mM.

In assay [6] the target is T3, Neuromedin-U receptor 1 (Homo sapiens) (UniProt Q9HB89).
T3 sequence (whole entry): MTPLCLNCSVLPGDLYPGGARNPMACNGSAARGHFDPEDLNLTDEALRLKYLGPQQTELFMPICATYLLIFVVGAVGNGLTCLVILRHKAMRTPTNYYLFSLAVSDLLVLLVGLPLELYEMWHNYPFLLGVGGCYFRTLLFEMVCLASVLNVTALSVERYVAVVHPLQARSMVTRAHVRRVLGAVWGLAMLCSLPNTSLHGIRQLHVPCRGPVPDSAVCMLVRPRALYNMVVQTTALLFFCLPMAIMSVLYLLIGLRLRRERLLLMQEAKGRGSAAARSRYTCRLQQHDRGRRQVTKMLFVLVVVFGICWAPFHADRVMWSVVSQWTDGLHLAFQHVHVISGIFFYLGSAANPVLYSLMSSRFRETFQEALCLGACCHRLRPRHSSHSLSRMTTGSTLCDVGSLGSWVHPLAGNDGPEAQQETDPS
Briefly: Agonist activity at human NMU1 receptor at 100 uM to 5 mM.

The target of assay [7] is T4, Muscarinic acetylcholine receptor M1 (Homo sapiens) (UniProt P11229).
T4 sequence (whole entry): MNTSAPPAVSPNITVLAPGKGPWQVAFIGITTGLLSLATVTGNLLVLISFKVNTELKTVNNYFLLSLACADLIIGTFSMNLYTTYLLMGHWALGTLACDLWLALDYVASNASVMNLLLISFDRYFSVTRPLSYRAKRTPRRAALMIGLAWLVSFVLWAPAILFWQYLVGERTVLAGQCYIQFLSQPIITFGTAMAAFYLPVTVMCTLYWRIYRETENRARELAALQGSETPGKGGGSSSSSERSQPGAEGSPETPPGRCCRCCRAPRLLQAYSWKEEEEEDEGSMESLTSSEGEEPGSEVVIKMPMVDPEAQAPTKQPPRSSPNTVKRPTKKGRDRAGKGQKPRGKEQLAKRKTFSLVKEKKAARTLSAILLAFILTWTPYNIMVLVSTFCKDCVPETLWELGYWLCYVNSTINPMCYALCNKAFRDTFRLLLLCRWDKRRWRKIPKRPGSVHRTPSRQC
Briefly: Agonist activity at human M1 receptor at 100 uM to 5 mM.

The target of assay [8] is Melanocyte-stimulating hormone receptor (Homo sapiens) (UniProt Q01726). As to the kind of experiment: Agonist activity at human MC1 receptor at 100 uM to 5 mM.
Chain of Melanocyte-stimulating hormone receptor (Homo sapiens) (Q01726 whole entry, looked up): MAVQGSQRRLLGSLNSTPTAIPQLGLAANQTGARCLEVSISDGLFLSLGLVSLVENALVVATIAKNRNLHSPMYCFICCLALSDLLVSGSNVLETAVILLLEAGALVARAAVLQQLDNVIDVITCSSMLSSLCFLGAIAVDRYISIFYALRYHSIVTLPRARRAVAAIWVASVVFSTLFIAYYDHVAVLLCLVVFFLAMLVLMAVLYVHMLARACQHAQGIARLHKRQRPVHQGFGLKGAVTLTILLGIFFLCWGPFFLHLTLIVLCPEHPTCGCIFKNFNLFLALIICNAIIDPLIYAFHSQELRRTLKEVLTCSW
Assay [9] addresses D(1B) dopamine receptor (Homo sapiens) (UniProt P21918). As to the kind of experiment: Agonist activity at human D5 receptor at 100 uM to 5 mM.
For assay [10], the target named is Melanocortin receptor 4 (Homo sapiens) (UniProt P32245). Briefly: Agonist activity at human MC4 receptor at 100 uM to 5 mM.
Chain of Melanocortin receptor 4 (Homo sapiens) (P32245 whole entry): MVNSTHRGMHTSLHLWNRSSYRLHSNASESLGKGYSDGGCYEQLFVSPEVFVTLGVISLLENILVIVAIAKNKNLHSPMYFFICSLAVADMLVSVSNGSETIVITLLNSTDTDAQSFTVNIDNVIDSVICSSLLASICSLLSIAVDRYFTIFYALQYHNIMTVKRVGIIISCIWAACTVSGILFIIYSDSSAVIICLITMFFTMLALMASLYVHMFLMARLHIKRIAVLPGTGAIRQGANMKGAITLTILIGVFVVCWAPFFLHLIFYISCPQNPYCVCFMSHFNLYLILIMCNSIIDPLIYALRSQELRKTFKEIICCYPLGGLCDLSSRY
Assay [11] concerns the target Melanocyte-stimulating hormone receptor (Mus musculus) (UniProt Q01727). As to the kind of experiment: Agonist activity at mouse MC1 receptor at 100 uM to 5 mM.

In general, EC50 refers to the concentration giving half of the maximal effect.

The source made the active and inactive calls. The calls are words filed in the database; no cut-off is given here.

Chain of Melanocyte-stimulating hormone receptor (Mus musculus) (Q01727 whole entry, looked up): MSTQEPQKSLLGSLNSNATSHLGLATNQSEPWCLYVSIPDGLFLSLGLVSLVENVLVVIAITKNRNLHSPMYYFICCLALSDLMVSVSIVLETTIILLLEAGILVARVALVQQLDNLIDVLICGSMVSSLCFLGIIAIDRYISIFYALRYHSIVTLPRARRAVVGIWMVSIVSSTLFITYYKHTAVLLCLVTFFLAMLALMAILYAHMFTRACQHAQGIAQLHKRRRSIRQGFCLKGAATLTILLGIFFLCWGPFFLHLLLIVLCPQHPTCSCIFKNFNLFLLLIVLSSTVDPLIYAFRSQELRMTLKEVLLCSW
Chain of Neuromedin-U receptor 2 (Q9GZQ4 whole entry): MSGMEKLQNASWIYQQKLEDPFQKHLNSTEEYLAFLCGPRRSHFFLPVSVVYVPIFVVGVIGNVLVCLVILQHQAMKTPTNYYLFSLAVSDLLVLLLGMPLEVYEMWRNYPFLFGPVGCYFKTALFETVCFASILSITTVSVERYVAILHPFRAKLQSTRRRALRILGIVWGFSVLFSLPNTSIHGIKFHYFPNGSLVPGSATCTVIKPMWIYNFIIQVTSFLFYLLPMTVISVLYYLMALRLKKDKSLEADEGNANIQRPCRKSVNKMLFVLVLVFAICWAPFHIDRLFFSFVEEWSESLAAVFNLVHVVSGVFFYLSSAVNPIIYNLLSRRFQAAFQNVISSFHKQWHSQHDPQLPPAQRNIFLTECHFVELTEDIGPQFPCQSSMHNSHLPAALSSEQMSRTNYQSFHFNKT
Chain of Melanin-concentrating hormone receptor 1 (Homo sapiens) (Q99705 whole entry): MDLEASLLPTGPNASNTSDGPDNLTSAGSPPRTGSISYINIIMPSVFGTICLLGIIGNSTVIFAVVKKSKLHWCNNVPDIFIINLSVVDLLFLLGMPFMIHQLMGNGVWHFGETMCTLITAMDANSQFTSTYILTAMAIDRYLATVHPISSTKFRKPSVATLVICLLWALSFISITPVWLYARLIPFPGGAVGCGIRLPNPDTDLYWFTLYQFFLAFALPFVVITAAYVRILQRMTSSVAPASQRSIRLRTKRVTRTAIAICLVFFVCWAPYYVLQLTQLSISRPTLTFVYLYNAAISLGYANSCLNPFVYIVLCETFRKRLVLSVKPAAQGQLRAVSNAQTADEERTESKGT
Chain of D(1B) dopamine receptor (Homo sapiens) (P21918 whole entry): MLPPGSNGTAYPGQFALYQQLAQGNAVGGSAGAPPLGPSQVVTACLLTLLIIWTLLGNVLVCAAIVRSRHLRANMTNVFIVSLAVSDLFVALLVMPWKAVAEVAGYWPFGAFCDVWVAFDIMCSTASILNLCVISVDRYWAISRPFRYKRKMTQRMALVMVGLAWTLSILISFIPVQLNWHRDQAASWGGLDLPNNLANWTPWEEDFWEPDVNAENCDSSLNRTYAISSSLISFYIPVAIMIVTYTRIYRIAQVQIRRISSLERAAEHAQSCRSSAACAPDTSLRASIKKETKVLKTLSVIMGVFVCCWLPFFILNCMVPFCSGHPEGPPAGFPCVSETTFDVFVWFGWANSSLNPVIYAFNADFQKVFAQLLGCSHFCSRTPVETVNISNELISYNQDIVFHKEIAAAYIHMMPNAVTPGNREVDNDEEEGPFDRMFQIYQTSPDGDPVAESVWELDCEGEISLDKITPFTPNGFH
Chain of Glucagon receptor (Homo sapiens) (P47871 whole entry): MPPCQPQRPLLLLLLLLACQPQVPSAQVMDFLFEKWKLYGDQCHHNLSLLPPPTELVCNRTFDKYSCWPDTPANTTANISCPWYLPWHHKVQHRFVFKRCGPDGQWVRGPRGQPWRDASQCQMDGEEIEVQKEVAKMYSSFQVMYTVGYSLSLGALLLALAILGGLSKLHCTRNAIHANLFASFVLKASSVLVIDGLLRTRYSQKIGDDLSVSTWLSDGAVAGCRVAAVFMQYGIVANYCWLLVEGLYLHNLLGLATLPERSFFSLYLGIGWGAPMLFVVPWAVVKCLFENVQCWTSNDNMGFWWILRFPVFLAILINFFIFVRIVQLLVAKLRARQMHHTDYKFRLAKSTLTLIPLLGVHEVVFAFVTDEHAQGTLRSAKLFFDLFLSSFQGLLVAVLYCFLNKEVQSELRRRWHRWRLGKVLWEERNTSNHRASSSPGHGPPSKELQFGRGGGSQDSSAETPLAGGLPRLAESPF
Chain of Melanocortin receptor 3 (Homo sapiens) (P41968 whole entry): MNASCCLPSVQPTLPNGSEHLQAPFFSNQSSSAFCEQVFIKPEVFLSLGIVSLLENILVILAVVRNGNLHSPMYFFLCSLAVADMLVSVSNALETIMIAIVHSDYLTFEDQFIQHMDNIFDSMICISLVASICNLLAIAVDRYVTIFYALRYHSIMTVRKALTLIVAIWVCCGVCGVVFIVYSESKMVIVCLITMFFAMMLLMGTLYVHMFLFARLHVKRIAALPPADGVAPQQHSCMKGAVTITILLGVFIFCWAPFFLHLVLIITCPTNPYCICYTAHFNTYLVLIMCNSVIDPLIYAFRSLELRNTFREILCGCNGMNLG

For the compound `COc1ccc(C2C=Cc3ccccc3O2)cc1O` (racemic), on Neuromedin-U receptor 2 (hek293), the EC50 result was “Not Active”. The outcome in assay [1], in [2], in assay [3], in [4], in [5] and in assay [6] was inactive. Besides, the outcome in assay [7], in [8], in assay [9], in [10] and in [11] was inactive.

In the case of `COc1ccc(-c2oc3ccccc3c(=O)c2O)cc1O`, the EC50 entry on Neuromedin-U receptor 2 (hek293) was “Not Active”. Moreover, the outcome in assay [1], in assay [2], in assay [3], in assay [4], in [5] and in [6] was inactive. The result in assay [7], in assay [8], in assay [9], in [10] and in assay [11] was inactive.

As to `COc1cc(-c2oc3ccccc3c(=O)c2O)ccc1O`, at Neuromedin-U receptor 2 (hek293), the half-maximal effective concentration (EC50) entry is “Not Active”. Besides, the outcome in [1], in assay [2], in assay [3], in assay [4], in assay [5] and in assay [6] was inactive. Besides, the result in assay [7], in [8], in [9], in assay [10] and in assay [11] was inactive.

As for `O=c1c(OCCO)c(-c2cc(Br)ccc2F)oc2ccccc12`, the EC50 on Neuromedin-U receptor 2 (read-out: EC50) amounted to 47 µM. Moreover, the outcome in assay [1], in [2], in [3], in assay [4], in [5] and in assay [6] was inactive. For the same compound, the result in [7], in assay [8], in [9], in assay [10] and in [11] was inactive.

Turning to `O=c1cc(-c2ccc(Cl)cc2Cl)oc2ccccc12`, the EC50 entry on Neuromedin-U receptor 2 (hek293) was “Not Active”. Besides, the outcome in assay [1], in [2], in assay [3], in assay [4], in assay [5] and in assay [6] was inactive. Also, the result in assay [7], in assay [8], in [9], in assay [10] and in [11] was inactive.

As to `CCOC(=O)COc1c(-c2cc(Br)ccc2F)oc2ccccc2c1=O`, the concentration giving a half-maximal response (EC50) result at Neuromedin-U receptor 2 (hek293) was “Not Active”. Moreover, the result in [1], in assay [2], in assay [3], in assay [4], in [5] and in assay [6] was inactive. In addition, the outcome in assay [7], in assay [8], in [9], in assay [10] and in assay [11] was inactive.

`O=c1c(O)c(-c2cccc(Cl)c2F)oc2ccccc12`: the concentration for a half-maximal effect (EC50) on Neuromedin-U receptor 2 (read-out: EC50) came to 31.1 µM. In addition, the result in assay [1], in assay [2], in [3], in assay [4], in assay [5] and in [6] was inactive. Further, the outcome in assay [7], in [8], in assay [9], in assay [10] and in [11] was inactive.

As to `O=c1c(O)c(-c2cc(Br)ccc2F)oc2ccccc12`, the EC50 at Neuromedin-U receptor 2 (read-out: EC50) was determined as 14 µM. Further, the outcome in assay [1], in [2], in assay [3], in assay [4], in [5] and in [6] was inactive. The result in assay [7], in [8], in assay [9], in assay [10] and in [11] was inactive.

With `O=c1c(O)c(-c2cccc(Br)c2)oc2ccccc12`, on Neuromedin-U receptor 2 (hek293), the EC50 result is “Not Active”. For the same compound, the outcome in [1], in assay [2], in assay [3], in assay [4], in assay [5] and in [6] was inactive. The outcome in assay [7], in [8], in [9], in assay [10] and in assay [11] was inactive.

In the case of `O=c1c(O)c(-c2ccc(Br)cc2F)oc2ccccc12`, the EC50 at Neuromedin-U receptor 2 (read-out: EC50) worked out at 73 µM. The result in assay [1], in assay [2], in assay [3], in [4], in [5] and in assay [6] was inactive. Further, the result in [7], in assay [8], in [9], in [10] and in assay [11] was inactive.

Values taken from ChEMBL document CHEMBL3351764, “Design, synthesis and biological activity of flavonoid derivatives as selective agonists for neuromedin U 2 receptor” (Bioorg Med Chem, 2014).
